Most compounds without a hit are left out; they make up all but 3.1% or so of the library.
pPAFAH FP inh: pPAFAH (human) enzyme inhibition. Q13093. recombinant pPAFAH, FP-rhodamine probe fluorescence polarization. inhibition, % at 3.39 µM. 330,000 tested, 1.5% active. AID 463082;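 active = inhibition above the mean inhibition across the screen plus 3 SD, cut at about 25% in these data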;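 note: inhibitors block binding of the rhodamine activity-based probe so polarization drops; 0% = enzyme with DMSO and 100% = wells lacking pPAFAH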
Target sequence (Q13093 whole entry, looked up): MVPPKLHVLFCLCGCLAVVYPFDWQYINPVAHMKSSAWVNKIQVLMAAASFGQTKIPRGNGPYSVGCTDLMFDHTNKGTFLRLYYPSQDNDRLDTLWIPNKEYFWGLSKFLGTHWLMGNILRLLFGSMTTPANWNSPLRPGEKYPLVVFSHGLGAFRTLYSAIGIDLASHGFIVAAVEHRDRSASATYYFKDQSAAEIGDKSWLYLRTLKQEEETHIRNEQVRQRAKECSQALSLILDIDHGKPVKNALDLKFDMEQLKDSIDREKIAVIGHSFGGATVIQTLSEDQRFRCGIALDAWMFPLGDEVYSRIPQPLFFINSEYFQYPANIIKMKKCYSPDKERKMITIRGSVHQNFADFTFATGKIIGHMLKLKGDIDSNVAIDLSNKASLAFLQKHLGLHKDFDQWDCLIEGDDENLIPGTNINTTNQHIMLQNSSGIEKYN
PAFAH1B2 inh: PAFAH1B2 (human) inhibition; P68402; recombinant PAFAH1B2, FP-rhodamine activity probe, fluorescence polarization; inhibition, % at 3.39 µM; 340,000 tested, 1.2% active; AID 492953;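 active = inhibition above the mean of all tested compounds plus 3 SD, cut at about 24% in these data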;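 note: 0% = enzyme with DMSO and 100% = wells lacking PAFAH1B2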
Target sequence (P68402 whole entry, looked up): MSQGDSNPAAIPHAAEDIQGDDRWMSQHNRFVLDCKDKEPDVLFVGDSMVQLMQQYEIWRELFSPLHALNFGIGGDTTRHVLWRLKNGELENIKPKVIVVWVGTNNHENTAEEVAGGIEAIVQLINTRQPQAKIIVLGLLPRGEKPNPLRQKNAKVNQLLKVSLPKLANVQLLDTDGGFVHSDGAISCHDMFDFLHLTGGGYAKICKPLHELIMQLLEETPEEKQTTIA
PAFAH2 FP inh: PAFAH2 (human) inhibition; Q99487; recombinant PAFAH2, FP-rhodamine activity probe, fluorescence polarization; inhibition, % at 3.39 µM; 340,000 tested, 0.99% active; AID 492956;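 active = inhibition above the mean over all tested compounds plus 3 SD, cut at about 30% in these data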;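 note: inhibitors block probe labeling of enzyme so polarization drops; 0% = enzyme with DMSO and 100% = wells lacking PAFAH2 protein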
PAFAH1B3 inh: PAFAH1B3 (human) inhibition; Q15102; inhibition, % at 3.39 µM; AID 492972; 340,000 tested, 0.28% active; recombinant PAFAH1B3, FP-rhodamine probe, fluorescence polarization;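 active = inhibition above the screen-wide average of all tested compounds plus 3 SD, cut at about 25% in these data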;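 note: 0% = enzyme with DMSO only and 100% = wells lacking PAFAH1B3 protein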
Apaf-1 inh: inhibitors of human Apaf-1 apoptosome; reconstituted apoptosome caspase-3 activity, DEVD-Rh110 fluorescence; 330,000 tested, 0.71% active; inhibition, % at 20 µM; O14727; active = inhibition of at least 40% at 20 µM;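 note: plate controls were DMSO wells for no effect and DEVD-CHO caspase inhibitor wells for full effect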
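Assay system – apoptosome proteins · Medium – Hepes buffer, pH 7.5 · Also added – cytochrome c with DEVD-Rh110 · Timing – 30 min compound preincubation, 50 min activation, room temperature · Detection – Rh110 fluorescence, excitation 480 nm, emission 540 nm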
pPAFAH FP conf: pPAFAH (human) inhibition, confirmed. recombinant pPAFAH, FP-Rh probe fluorescence polarization. 2,300 tested, 72% active. inhibition, % at 3.39 µM. shares compounds with pPAFAH FP inh. AID 463230;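 active = mean inhibition of the triplicate above the hit cutoff set for the earlier primary screen, cut at about 25% in these data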;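 note: 0% = enzyme with DMSO and 100% = wells lacking pPAFAH enzyme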
The depositor's hits bear a star.

O=C(CCc1ccccn1)N1CCCC(N2CCN(c3cccc(C(F)(F)F)c3)CC2)C1 (stereo not drawn) was read as pPAFAH FP inh 6, PAFAH1B2 inh 8, PAFAH2 FP inh 4, PAFAH1B3 inh 10 and Apaf-1 inh 6.
CCCCN1C(=O)Cc2c1nc(N)c1c(N)nc(N(CCC)CCC)c(C#N)c21 was read as pPAFAH FP inh 10, PAFAH1B2 inh 17, PAFAH2 FP inh 10 and PAFAH1B3 inh -7.
Screening COc1ccccc1N(C)S(=O)(=O)c1ccc(C(=O)N(C)Cc2ccc(Cl)s2)cc1 returned pPAFAH FP inh 4, PAFAH1B2 inh 6, PAFAH2 FP inh 4, PAFAH1B3 inh 4 and Apaf-1 inh 8.
Screening COc1ccc(-c2csc(NC(=O)c3ccccc3NS(=O)(=O)c3ccc(F)c(F)c3)n2)cc1 returned pPAFAH FP inh 50*, PAFAH1B2 inh 12, PAFAH2 FP inh 20, PAFAH1B3 inh 13, Apaf-1 inh 20 and pPAFAH FP conf 39*.
`CCCCCCCCCCS(=O)(=O)N/N=C/c1ccc(O)cc1` gave pPAFAH FP inh 38*, PAFAH1B2 inh 3, PAFAH2 FP inh 3, PAFAH1B3 inh -5, Apaf-1 inh 6 and pPAFAH FP conf 44*.
For COc1ccc(OC)c(S(=O)(=O)N2CCN(C(=O)c3cc(C4CC4)nn3-c3ccccc3)CC2)c1 the results were pPAFAH FP inh -6, PAFAH1B2 inh -2, PAFAH2 FP inh -5, PAFAH1B3 inh 7 and Apaf-1 inh 25.
`CCc1cc(/C(Cc2ccccn2)=N\O)c(O)cc1O` gave pPAFAH FP inh 8, PAFAH1B2 inh 13, PAFAH2 FP inh 14, PAFAH1B3 inh 21 and Apaf-1 inh -6.
O=C(NCc1ccccc1)c1nnc(CS(=O)(=O)c2ccccc2)o1 was read as pPAFAH FP inh 63*, PAFAH1B2 inh 5, PAFAH2 FP inh 7, PAFAH1B3 inh -1, Apaf-1 inh 0 and pPAFAH FP conf -2.
`CC1=C(C(=O)Nc2ccc(CC(=O)NCc3ccc(OC(C)C)cc3)cc2)SCCO1` gave pPAFAH FP inh 38*, PAFAH1B2 inh 5, PAFAH2 FP inh 13, PAFAH1B3 inh 6, Apaf-1 inh 6 and pPAFAH FP conf 19.
CCCCOC(=O)N1CCOCCOCCN(C(=O)OCCCC)CCOCCOCC1 was read as pPAFAH FP inh 35*, PAFAH1B2 inh 4, PAFAH2 FP inh 2, PAFAH1B3 inh 5, Apaf-1 inh 14 and pPAFAH FP conf 26*.
`Cc1ccc(N(CCC(=O)N2CCOCC2)S(=O)(=O)c2ccccc2)cc1` gave pPAFAH FP inh 1, PAFAH1B2 inh 6, PAFAH2 FP inh -4, PAFAH1B3 inh 11 and Apaf-1 inh 4.
C#CCNC(=O)C1=C[C@H](C(C)(C)C)C[C@H](OCCCCO)O1 was read as pPAFAH FP inh 6, PAFAH1B2 inh 2, PAFAH2 FP inh -7, PAFAH1B3 inh 2 and Apaf-1 inh -3.
Screening O=C(Nc1ccccc1)Nc1ncc([N+](=O)[O-])s1 returned PAFAH1B2 inh 4, PAFAH2 FP inh 9, PAFAH1B3 inh 0 and Apaf-1 inh 7.
Screening O=C(O)COc1ccccc1/C=N/Nc1ccc(S(=O)(=O)Nc2ccc(Cl)cc2)cc1[N+](=O)[O-] returned pPAFAH FP inh 65*, PAFAH1B2 inh 47*, PAFAH2 FP inh 17, PAFAH1B3 inh 11, Apaf-1 inh 18 and pPAFAH FP conf 68*.
Screening N=C1c2c(cc(=O)n3c2[nH]c2ccccc23)CN1CCN1CCOCC1 returned pPAFAH FP inh 36*, PAFAH1B2 inh 3, PAFAH2 FP inh 4, PAFAH1B3 inh -2, Apaf-1 inh 1 and pPAFAH FP conf 23.
`CCOC(=O)C1Nc2ccc(C(=O)O)cc2C2C=CCC12` (stereo not drawn) gave pPAFAH FP inh 40*, PAFAH1B2 inh 24, PAFAH2 FP inh 18, PAFAH1B3 inh 49*, Apaf-1 inh -6 and pPAFAH FP conf 7.
Screening Cc1cc2c(cc(C(=O)OCC(=O)NCc3ccco3)n2C)s1 returned pPAFAH FP inh -6, PAFAH1B2 inh 5, PAFAH2 FP inh 18, PAFAH1B3 inh 2 and Apaf-1 inh 18.
`O=C(Nc1ccc2nsnc2c1)N1CCCCCC1` gave pPAFAH FP inh 1, PAFAH1B2 inh 1, PAFAH2 FP inh 0, PAFAH1B3 inh 4 and Apaf-1 inh 13.
Cc1cc(S(=O)(=O)N2CCOCC2)ccc1OCC(=O)Nc1ccccc1F was read as pPAFAH FP inh -1, PAFAH1B2 inh 3, PAFAH2 FP inh -13, PAFAH1B3 inh 1 and Apaf-1 inh -2.
Screening O=c1cc(-c2ccccc2)[nH]n1-c1ccccc1 returned PAFAH1B2 inh 4, PAFAH2 FP inh 3 and PAFAH1B3 inh 12.
Cc1ccc(C)c(S(=O)(=O)N2CCCCC2CCNC(=O)C(=O)NCc2ccccc2)c1 (stereo not drawn) was read as pPAFAH FP inh 11, PAFAH1B2 inh 14, PAFAH2 FP inh 7, PAFAH1B3 inh 2 and Apaf-1 inh 12.
`CCOC(=O)N1CCN(S(=O)(=O)c2ccc(C(=O)NNc3nc4ccc(Cl)cc4s3)cc2)CC1` gave pPAFAH FP inh 38*, PAFAH1B2 inh 0, PAFAH2 FP inh 10, PAFAH1B3 inh 1, Apaf-1 inh 12 and pPAFAH FP conf 39*.
`CC1(C)CCC[C@]2(C)[C@H]3CC(=O)O[C@]3(C)CC[C@@H]12` gave pPAFAH FP inh -4, PAFAH1B2 inh 11, PAFAH2 FP inh 7, PAFAH1B3 inh 5 and Apaf-1 inh 2.
For O=c1c(O)c(-c2ccc(O)c(O)c2)oc2cc(O)cc(O)c12 the results were pPAFAH FP inh 53*, PAFAH1B2 inh 29*, PAFAH2 FP inh 1, PAFAH1B3 inh 53*, Apaf-1 inh 19 and pPAFAH FP conf 82*.
For CC1(C)C2CCC1(C)C(SC(=N)N)C2 (stereo not drawn) the results were PAFAH1B2 inh 2, PAFAH2 FP inh 6 and PAFAH1B3 inh 7.
For CC(=O)c1ccccc1NC(=O)CCCNC(=O)c1ccc(Cl)cc1 the results were pPAFAH FP inh -4, PAFAH1B2 inh 7, PAFAH2 FP inh 5, PAFAH1B3 inh 2 and Apaf-1 inh 7.
`Cc1c(Cc2ccccc2)sc(/N=C/c2ccc3ccccc3c2)c1C(N)=O` gave pPAFAH FP inh 10, PAFAH1B2 inh -9, PAFAH2 FP inh -25 and PAFAH1B3 inh -2.
Screening O=C(Nc1nc2c(s1)CN(Cc1ccccc1)CC2)c1c(F)cccc1F returned pPAFAH FP inh 62*, PAFAH1B2 inh -4, PAFAH2 FP inh -7, PAFAH1B3 inh -1, Apaf-1 inh -13 and pPAFAH FP conf 2.

Screening data: PubChem, several laboratories
